Hits are enriched below; roughly 2% of the tested compounds scored in any of these assays.
IMP-1 inhibitor = inhibitors of Pseudomonas aeruginosa IMP-1 metallo-beta-lactamase; purified IMP-1, nitrocefin hydrolysis, epi-absorbance fluorescence; inhibition, % at 5.6 µM; 290,000 tested, 0.45% active;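 active = inhibition above the mean plus 3 SD of all compounds in the same screening run, cut at about 4.5% in these data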;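 note: 0% = IMP-1 with DMSO and 100% = DMSO wells lacking enzyme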
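Assay system: purified IMP-1; Quantity: IMP-1 0.2 nM before substrate addition; Medium: HEPES buffer pH 7.1 with ZnSO4 and Brij 35; Incubation: 15 min enzyme–compound preincubation, then 25 min nitrocefin reaction, 25 °C; Signal: fluorescence quenching readout, ex 480/em 530 nm; Controls: DMSO with and without IMP-1; Repeats: singlicate testing.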
PvdQ inh = blocks Pseudomonas aeruginosa PvdQ acylase activity; purified PvdQ acylase, fluorescence plate reader; inhibition, % at 10 µM; AID 488965; 340,000 tested, 0.063% active; in the data active = inhibition above about 30%, passing the limit was not always enough;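 note: 0% = vehicle neutral wells and 100% = reference inhibitor wells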
beta cell repl = MIN6 beta-cell proliferation induction; MIN6 cells proliferation, ATPlite luminescence, 48 h; cells starved in 0.2% serum; 100% = growth in 10% serum; proliferation, % at 10 µM; 330,000 tested, 0.29% active; AID 2380;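 active = compounds whose signal lies at least 3.5 SD above the mean of all wells on their plate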;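 note: 0% = DMSO-treated cells in low-serum medium and 100% = 10% serum control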
HKDC1 inhibitor = inhibitors of human hexokinase HKDC1; Q2TB90; recombinant HKDC1, G6PDH/diaphorase resazurin coupled fluorescence; inhibition, % at 20 µM; 340,000 tested, 0.16% active;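 active = inhibition above about 35% when tested at 20 µM, limit read from the data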;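 note: plate controls were DMSO wells with enzyme for no effect and DMSO wells lacking enzyme for full effect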
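Material – in-house recombinant HK5 (HKDC1) enzyme · Quantity – HKDC1 at 5 µg/mL · Buffer or medium – pH 8.0 Tris buffer with 10 mM MgCl2 · Reagent – glucose with 1 mM ATP · Dosing – single 20 µM dose · Times – reaction time 90 min, room temperature, protected from light · Technique – resorufin fluorescence at 613 nm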
ATG4B inhibitor = blocks human ATG4B protease cleavage of LC3 substrate; AID 504462; 340,000 tested, 0.51% active; ATG4B cleavage of LC3-PLA2, NBD-HPC fluorescence, 1 h; inhibition, % at 8.33 µM; Q9Y4P1; in the data active = inhibition above about 40%
Target sequence (Q9Y4P1 whole entry, looked up): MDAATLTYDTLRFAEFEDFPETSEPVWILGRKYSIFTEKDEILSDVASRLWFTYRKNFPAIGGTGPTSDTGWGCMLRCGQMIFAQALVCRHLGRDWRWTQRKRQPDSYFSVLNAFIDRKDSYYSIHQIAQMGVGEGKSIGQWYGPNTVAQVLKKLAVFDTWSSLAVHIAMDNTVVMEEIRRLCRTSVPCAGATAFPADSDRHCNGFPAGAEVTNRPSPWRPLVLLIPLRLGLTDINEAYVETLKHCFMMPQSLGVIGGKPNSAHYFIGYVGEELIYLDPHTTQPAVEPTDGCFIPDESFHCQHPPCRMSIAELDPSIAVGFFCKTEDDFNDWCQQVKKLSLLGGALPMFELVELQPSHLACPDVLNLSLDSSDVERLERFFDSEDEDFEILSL
VIM-2 inhibitor = blocks Pseudomonas aeruginosa VIM-2 metallo-beta-lactamase | purified VIM-2, nitrocefin hydrolysis, epi-absorbance fluorescence | AID 1527 | 290,000 tested, 0.89% active | inhibition, % at 5.6 µM;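 active = inhibition above the mean of all tested compounds plus 3 SD, cutoff set per screening run, cut at about 7.5% in these data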;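 note: red hydrolysis product quenches plate fluorescence so inhibitors raise well fluorescence; 0% = enzyme with DMSO and 100% = DMSO without enzyme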
ATG4B confirm = ATG4B (human) inhibition, single-dose confirmed | shares compounds with ATG4B inhibitor | ATG4B protease fluorescent substrate cleavage assay | inhibition, % at 8.33 µM | 320 tested, 92% active | AID 504757; in the data active = inhibition above about 39%
PLA2 counter = inhibits human PLA2, flagging false ATG4B inhibitors; shares compounds with ATG4B inhibitor; purified PLA2, NBD-C6-HPC fluorescence, 45 min; inhibition, % at 8.33 µM; 1,600 tested, 66% active; AID 588402; in the data active = inhibition above about 50%
Target sequence (P04054 whole entry, looked up): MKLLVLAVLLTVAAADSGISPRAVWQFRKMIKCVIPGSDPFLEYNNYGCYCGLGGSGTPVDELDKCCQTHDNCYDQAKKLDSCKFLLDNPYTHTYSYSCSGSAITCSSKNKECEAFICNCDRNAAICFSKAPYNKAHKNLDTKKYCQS
An asterisk follows results filed as active; . = no result given.

SMILES	IMP-1 inhibitor	PvdQ inh	beta cell repl	HKDC1 inhibitor	ATG4B inhibitor	VIM-2 inhibitor	PLA2 counter	others
COC(=O)c1cccc(NC(=S)Nc2ccccc2Cl)c1	-0.2	-11.4	-2.1	-0.4	0.5	-0.2	.
Cc1ccc(C(=O)Nc2ncc(Cc3ccc(F)cc3)s2)o1	-4.5	-10.8	-4.7	2.2	57.1*	-4.1	64.2*
Fc1ccc(CNC(=S)Nc2cccc(C(F)(F)F)c2)cc1	-1.5	10.4	-6.4	-2.6	70.9*	-1.1	69.7*
CCS(=O)(=O)N1Cc2ccccc2CC1C(=O)Nc1nnc(SCc2c(Cl)cccc2Cl)s1 (stereo not drawn)	-4.9	5.0	-5.5	12.5	73.8*	-1.1	64.0*
O=C(c1ccc(-n2c(SCc3cc(F)ccc3F)nc3ccccc3c2=O)cc1)N1CCOCC1	-2.1	5.7	0.0	-3.3	47.0*	-0.5	8.8	ATG4B confirm=63.2*
O=C1CC(C(=O)N2CCc3ccccc32)CN1c1ccc(F)cc1 (stereo not drawn)	-1.8	10.7	1.2	-1.5	-2.5	-2.2	.
O=c1c2ccccc2nc(SCc2cn3ccsc3n2)n1-c1ccc(F)cc1	-2.8	2.1	-2.4	4.1	74.5*	-2.4	71.4*
O=C(NCc1ccc(Cl)s1)c1cc(COc2c(F)cccc2F)on1	-1.1	-0.9	-1.7	-1.9	11.8	1.1	.
Cn1c(-c2c(N)n(CCCc3ccccc3)c3nc4ccccc4nc23)nc2ccccc21	-0.1	13.0	.	-2.6	42.4*	-2.8	51.6*
Cc1ccc(F)cc1NC(=O)COC(=O)C1CCN(c2ccc(C(F)(F)F)cn2)CC1	.	-12.8	-4.4	-0.8	10.7	.	.
CCn1c(Oc2ccccc2C)nc2c1c(=O)n(C)c(=O)n2C	2.0	-5.9	1.9	-2.5	-5.0	0.9	.
FC(F)(F)c1ccc(Cl)c(-n2c(-c3cc(-c4ccco4)[nH]n3)n[nH]c2=S)c1	-1.2	-20.2	1.0	9.1	-1.3	-0.1	.
CCOc1ccccc1NC(=O)Cn1c(=O)n(-c2ccccc2)c(=O)c2oc3ccccc3c21	-2.5	-13.2	0.6	-4.3	-2.2	-4.5	.
Cc1c(Cl)cccc1NC(=S)NCc1ccc(F)cc1	-3.0	-15.5	-3.0	-1.6	58.4*	-2.6	69.2*
Cc1ccc(OCc2ccc(C(=O)Nc3c(C)nn(Cc4c(F)c(F)c(F)c(F)c4F)c3C)o2)c([N+](=O)[O-])c1	-2.7	-10.9	-5.7	7.3	66.8*	-2.5	75.9*
NC(=O)CSc1nc(-c2ccccc2)nc2c1CCCC2	-4.3	-6.6	1.1	0.8	-4.1	-7.3	.
CCNC(=S)Nc1cc(Cl)ccc1Oc1ccccc1	-1.3	-5.8	-4.8	-4.1	8.1	-1.1	.
O=C(CSc1ccc(Br)c2cccc(Cl)c12)Nc1ccc(S(=O)(=O)Nc2nccs2)cc1	-1.8	-1.9	-5.5	7.9	48.4*	-3.7	52.9*
Nc1c(C(=O)Nc2ccccc2F)sc2nc(Cc3ccccc3)cc(C(F)(F)F)c12	-2.6	-13.3	-1.8	13.9	66.1*	-3.2	-3.0
O=S(=O)(c1cccc(F)c1)N1CCCN(c2ccc(C(F)(F)F)cn2)CC1	0.7	5.9	-3.5	-0.9	-1.1	1.6	.
C=C(C)Cn1c(SCC(=O)N/N=C/c2c(O)ccc3ccccc23)nc2ccccc2c1=O	-3.2	1.8	0.0	-18.1	40.6*	-2.7	-1.9	ATG4B confirm=56.5*
CCCCN1C(=O)C2Cc3c([nH]c4ccccc34)CN2C1=S (stereo not drawn)	-1.1	-7.4	-6.0	-16.1	45.1*	-0.3	79.9*
Cc1ccccc1OCC(=O)Nn1c(COc2ccccc2)nc2ccccc2c1=O	-2.1	7.7	0.2	-2.3	-10.4	-4.2	.
Cc1cc2ncc(C(N)=O)cn2n1	-2.8	4.2	-2.1	-7.2	4.8	-1.0	.
O=c1[nH]c2ccccc2cc1CN(Cc1ccco1)S(=O)(=O)c1ccccc1	-0.9	-0.9	0.0	2.9	-9.6	-4.5	.
SMILES	IMP-1 inhibitor	PvdQ inh	beta cell repl	HKDC1 inhibitor	ATG4B inhibitor	VIM-2 inhibitor	PLA2 counter	others
COc1cc(-c2nnc(SCc3c(F)cccc3Cl)o2)cc(OC)c1OC	-1.9	-0.2	-1.9	5.7	41.8*	-3.4	57.3*
O=[N+]([O-])c1ccccc1-c1cc(-c2cc(Cl)ccc2O)n[nH]1	-2.7	-16.2	.	-6.7	88.3*	-2.1	84.8*
Cc1ccn(C(=O)c2ccc(NC(=O)CC(C)C)cc2)n1	-0.6	4.1	0.9	-4.5	1.5	1.3	.
Cc1nnc(N(C)C(=O)c2ccc3c(c2)OCO3)s1	0.6	14.4	-2.6	-0.9	-6.8	-2.8	.
N#Cc1c(NC(=O)C2CC(c3c(F)cccc3Cl)=NO2)sc2c1CCC2 (stereo not drawn)	-3.0	-6.6	-0.5	0.8	59.3*	-1.4	52.9*
O=C1NC(c2cccc3ccccc23)Nc2ccc(Cl)cc21 (stereo not drawn)	.	-23.6	.	1.4	43.4*	.	58.7*
Cc1ccc(N2CC(O)=C(c3nc4ccccc4c(=O)[nH]3)C2=N)cc1C	-1.1	6.2	3.2	6.5	45.8*	2.1	38.3
COCc1ccc(C(=O)N2CCCC(Nc3ccc(C(C)C)cc3)C2)o1 (stereo not drawn)	-1.9	-16.8	-0.6	-3.0	53.2*	-1.3	59.0*
CC(=O)Nc1cc(C(=O)N2CCc3ccccc3C2)ccc1Sc1ccc(Cl)cc1	-2.3	19.8	-1.8	3.5	40.5*	-0.8	50.7*
CC(C)(C)C(=O)NC(=S)Nc1ccccc1C(=O)NC1CCCCC1	1.4	-8.7	-2.7	-1.8	1.6	-2.1	.
CCC(C)C(NC(=O)C1CCC(C)CC1)C(=O)NCc1ccccn1 (stereo not drawn)	-3.1	-3.6	4.9	2.4	-10.4	-5.6	.
COCCNC(=O)NC(=O)CN1C(=O)NC(Cc2c[nH]c3ccccc23)C1=O (stereo not drawn)	-3.1	-1.0	0.2	2.6	-4.4	-1.9	.
CC(C#N)Sc1ncnc2sc3c(c12)CCC3 (stereo not drawn)	-4.0	-6.5	0.6	2.0	49.2*	0.1	47.7
O=C1c2c(Br)c(Br)c(Br)c(Br)c2C(=O)N1c1ccccn1	1.2	7.7	-5.1	13.5	-3.5	5.3	.
O=C(/C=C/c1ccc(OCCCF)cc1)NCc1cccc(Cl)c1	-2.4	-0.9	0.8	-1.4	45.0*	-5.2	49.4
O=C(Cc1cc(=O)[nH][nH]1)N/N=C/c1c(F)cccc1Cl	-1.4	-12.6	-0.5	-7.8	4.9	-0.1	.
CCNC(=S)NCc1ccc(F)cc1	-4.0	-2.5	3.3	-6.4	5.1	-4.0	.
